Assay: Toxicity liver stage against HepG2, at 10uM
Assay type: cell-based
Set-up: test concentration 10 uM, cell line HepG2-A16-CD81EGFP
Conditions: human, HepG2-A16-CD81EGFP cells; read-out: INHIBITION
Procedure, shortened: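 Uninfected HepG2-A16-CD81EGFP cells, 3 × 10^3 per well, 1536-well, plated on prespotted compound at 10 μM final, parasite-free screening media added to match infected plates; puromycin 10 μM positive, DMSO 0.5% negative; run in parallel with 48 h PbLuc assay at 37 °C, 5% CO2; viability by CellTiter-Glo luminescence, normalized to controls.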

| Compound | cytotoxicity at 10 µM |
| --- | --- |
| CC(C)Oc1cccc(C(=O)C2CCCN(C(=O)c3ccoc3)C2)c1 (stereo not given) | 1.43% |
| C=C(C)CSc1nnc(CCNC(=O)OC(C)(C)C)o1 | 8.94% |
| CCCC(=O)N(CCN1CCOCC1)c1nc2c(OC)ccc(C)c2s1 | -5.02% |
| Cn1c(=O)c2cc(C(=O)NCCc3ccccc3)ccc2n(C)c1=O | -13.8% |
| CCN(CC)C(=O)CC[C@@H]1CNC(=O)[C@@H]2C[C@H](NC(=O)C3CC3)CN12 | 5.76% |
| COCCn1ccc2cc(C(=O)N3CCN(S(C)(=O)=O)CC3)ccc21 | -6.63% |
| Cc1ccc(S(=O)(=O)NCC2(O)CCOc3ccccc32)s1 (stereo not given) | 5.33% |
| N#Cc1ccc(OC2CCN(C(=O)c3ccc(Br)o3)CC2)nc1 | 11.2% |
| COCCc1noc(C2CCN(C(=O)Nc3cccs3)CC2)n1 | -10.6% |
| CN(C)c1ccc2c(c1)CN(C(=O)c1ccco1)C2c1cnco1 (stereo not given) | 31.9% |
| Cn1c2c(c(=O)n1C)CN(C(=O)c1ccsc1)CCC2 | 5.04% |
| Cc1noc(C2CCC3(CCN(C(=O)c4ccn(C)n4)CC3)O2)n1 (stereo not given) | 7.57% |
| Cn1cc(CN2CCC(F)(F)C3(CCN(c4cccc(F)c4)C3)C2)cn1 (stereo not given) | 45.9% |
| O=C(NCc1ccco1)[C@@H]1C[C@H]2OCC[C@H]2N(c2ncc(F)cn2)C1 | -0.113% |
| Cc1ccccc1OCC(=O)N1CC[C@]2(C[C@@H](OCC3CC3)CO2)C1 | 3.1% |
| CC(C)C(NC(=O)Cn1nc2c(cc1=O)CCCC2)C(=O)O (stereo not given) | 7.63% |
| Cc1cccc(Cn2cc(Br)c(NS(C)(=O)=O)n2)c1 | -0.08% |
| COCC(=O)NCCn1nc(-c2cc(C)oc2C)ccc1=O | -1.74% |
| O=C(NC[C@]1(O)CCN(Cc2ccsc2)C[C@H]1O)c1c[nH]cn1 | 0.514% |
| O=C1N[C@H]2OCCC[C@H]2[C@H](c2ccccc2C(=O)O)N1 | 2.62% |
| Cn1ccnc1CNC(=O)CCc1cccc(F)c1 | 0.293% |
| COCCC(=O)N1CCC2(CC1)CN(S(C)(=O)=O)Cc1ccccc1O2 | 3.73% |

| Compound | cytotoxicity at 10 µM |
| --- | --- |
| c1cnc(Nc2cncc(C3CCCN(c4ncccn4)C3)n2)nc1 (stereo not given) | -2.44% |
| COc1ccccc1CC(C)N(C)CCS(C)(=O)=O (stereo not given) | 7.57% |
| CC(NCCCn1ccnc1)c1ccc(N2CCCS2(=O)=O)cc1 (stereo not given) | -7.49% |
| CCn1cc(S(=O)(=O)NCc2ccnc(-n3ccnc3)c2)cn1 | -1.78% |
| Cc1cnn(CCNCC(=O)N2CCN(c3ccccn3)CC2)c1 | 1.22% |
| CNC(=O)CCN(C)CC1(c2ccc(Br)cc2)CC1 | -12.5% |
| NC(=O)CSCCC(=O)NCC1CC1 | 6.2% |
| Cc1cnn(Cc2ccc(NC(=O)N3CCCCC3CO)cc2)c1 (stereo not given) | 56.1% |
| CNS(=O)(=O)c1ccc(CNC(=O)Nc2ccccn2)s1 | -9.11% |
| Cc1c(CS(C)(=O)=O)cccc1NCC1CCCCC1 | -8.98% |
| CCNC(=O)CCC(=O)NC(C)Cc1ccccc1Br (stereo not given) | -4.99% |
| Cc1cc(C)c(CNC(=O)N2CCC(N3CCCCC3)CC2)c(=O)[nH]1 | 7.53% |
| Cc1cc(C(=O)N2CC(=O)Nc3cnccc32)c(Cl)cc1F | 3.07% |
| CC(Nc1ccc(N2C(=O)CCCC2=O)cc1)c1ccc(C#N)cc1 (stereo not given) | 8.71% |
| CCOCC(=O)Nc1ncc(I)cc1C | -4.76% |
| Cc1ccc(NC2CCN(C(=O)CCCc3ccccn3)CC2)cc1 | 13.3% |
| Cc1ccc(C)c(S(=O)(=O)NCCC(=O)NCc2ccoc2)c1 | -11.5% |
| Cc1ccc(C(=O)Nc2ccn(CCC(N)=O)n2)cc1 | 2.42% |
| Cc1nc(C2(NCC(=O)NC(=O)NCC(F)(F)F)CCCCC2)no1 | 18.4% |
| Cn1cnnc1CCNC(=O)c1ccccc1OC1CCC1 | -2.94% |
| Cc1nc(NC(=O)c2nn(-c3ccc(F)cc3C)cc2O)n[nH]1 | -7.3% |
| N#Cc1nccnc1NCCC1CCN(CC(F)(F)F)CC1 | 1.6% |

| Compound | cytotoxicity at 10 µM |
| --- | --- |
| CC(C)OCCS(=O)(=O)c1ccccc1C#N | 8.24% |
| O=C(c1ccc2[nH]cnc2c1)N1CCCC1Cn1cccn1 (stereo not given) | -10% |
| CC(C)OCCN1CCN(C(=O)c2cc(-n3cccn3)ccn2)CC1 | -0.158% |
| Cc1nc(-c2ccccc2)ccc1C(=O)N1CCn2c(C)nnc2C1 | 4.01% |
| Cc1ccc(C(F)(F)F)cc1NCC(=O)Nc1c(C)nn(C)c1C | -1.86% |
| CC(C)c1cnc(CN2C(=O)CC3(CCSC3)C2=O)o1 (stereo not given) | 17.2% |
| CC(C)(C)c1cnc(CN2C(=O)CC3(CCSC3)C2=O)o1 (stereo not given) | 7.28% |
| Cc1nnc(CN(Cc2ccccc2Cl)C2CCCC2)o1 | 0.256% |
| Cn1cc(CC(CNC(=O)Nc2cccc(Cl)c2)C(N)=O)cn1 (stereo not given) | -15.5% |
| Cc1cccc2c1OCCCC2NCc1nccn1Cc1ccccc1 (stereo not given) | 1.38% |
| CN(C)c1ccc(CNCc2ccc(N3CCOCC3)cc2)cn1 | 7.17% |
| O=C(Nc1ccc(-n2cccn2)c(F)c1)C1CCN(C(=O)C2CC2)CC1 | 1.48% |
| Cn1nnnc1SCCC(=O)NCC1Cc2ccccc2O1 (stereo not given) | 9.35% |
| Cc1ccc(CCCC(=O)N2CCC(CS(N)(=O)=O)CC2)s1 | 15.6% |
| COc1cccc(COCC(=O)NC(C)c2nnc3n2CCC3)c1 (stereo not given) | -3.36% |
| Cn1ncnc1NCc1ccc(Cl)cc1 | -4.43% |
| Cc1nncn1CCNC(=O)C(C)(C)c1cccc(C(F)(F)F)c1 | 8.63% |
| CC(CC(=O)Nc1ccc(C(=O)N(C)C)c(Cl)c1)n1cccc1 (stereo not given) | 7.07% |
| Cc1ccc(C2COCCN2C(=O)c2ccc(N(C)C)cc2)o1 (stereo not given) | 4% |
| CCc1cc(NCC(O)CN2CCCCC2)n2ncnc2n1 (stereo not given) | -7.45% |
| Cc1nc(C)n(CC2CCCN(Cc3nnc(-c4ccco4)o3)C2)n1 (stereo not given) | -8.33% |
| O=C(NCc1cc[nH]n1)NC1CCCN(c2ncccn2)C1 (stereo not given) | -2.26% |

| Compound | cytotoxicity at 10 µM |
| --- | --- |
| CCCNC(=O)c1nc2c(o1)CN(C(C)=O)C2 | -70.6% |
| COc1ccc(N2CCN(Cc3nc(CSC)no3)C(C)C2=O)cc1 (stereo not given) | 3.28% |
| Cc1nc(N(C)C)ncc1C(=O)NCCc1csc(-c2ccncc2)n1 | 1.39% |
| CNC(=O)CCN1CCC(c2nnc(Cn3cccn3)n2C2CC2)CC1 | 1.53% |
| CCC(=O)Nc1cccc(OCC(=O)N(C)Cc2cc(COC)[nH]n2)c1 | 1.79% |
| COCC(C)N1CCc2onc(-c3ccc(C(F)(F)F)cc3)c2C1 (stereo not given) | -6.45% |
| COCc1ccc(C(=O)N2CCN(CC=C(C)C)[C@@H]3CS(=O)(=O)C[C@@H]32)o1 | 17.2% |
| O=C(NC1CCCN(CCc2ccccc2)C1)c1cnccn1 (stereo not given) | 7.95% |
| COc1cccc2c1OCC(C(=O)N1CCSCC1)C2 (stereo not given) | 1.88% |
| O=C(c1cc2c(s1)CCCCC2)N1CCC(c2ncc[nH]2)CC1 | 15.7% |
| CCOC(=O)N[C@H]1C[C@@H](C(=O)NCc2cccc(Cl)c2)N(C)C1 | -3.89% |
| C[C@@H]1CN(C(=O)c2ccc(=O)[nH]c2)CC[C@@]1(O)C1CCOCC1 | -1.59% |
| CC[C@H]1CN(C(=O)c2cccc(-n3cnnc3)n2)CC[C@@]1(C)O | 3.66% |
| Cc1cc2cccc(NC(=O)N3CCC(N(C)C)C3)c2o1 (stereo not given) | 1.97% |
| CCN(Cc1nccn1C)C(=O)c1ccc(NCCc2c[nH]cn2)nc1 | -2.5% |
| O=c1cc(C2CCNCC2)nc(CCc2ccccn2)[nH]1 | -0.226% |
| CSc1ccccc1C(C(=O)O)N(C)CC1CCOCC1 (stereo not given) | 4.93% |
| c1ccc(C2CCCN2C2CCSCC2)nc1 (stereo not given) | 9.03% |
| COc1cccc(OCCNS(C)(=O)=O)c1 | 13% |
| O=C(CCC(F)(F)F)N1CCCC(c2ncc[nH]2)C1 (stereo not given) | 2.14% |
| O=C(Nc1cccc(CNCc2ccccn2)c1)C1CCCC1 | -7.63% |
| Cc1n[nH]c(C)c1C1COCCN1C(=O)c1ccc(Cl)o1 (stereo not given) | -1.01% |

| Compound | cytotoxicity at 10 µM |
| --- | --- |
| c1ncn(CC2CCCN(Cc3nnc(C4CC4)o3)C2)n1 (stereo not given) | -14.5% |
| CCC1c2ccsc2CCN1C(=O)NCc1ccc(C)nc1 (stereo not given) | -3.75% |
| Cc1nn(C)c(C)c1C1COCCN1C(=O)c1n[nH]c2ccccc12 (stereo not given) | -8.72% |
| O=C(NCCNc1ncccn1)C1CCN(c2ncccn2)CC1 | -7.67% |
| c1ccc(CNC2CCc3ncnn3C2)nc1 (stereo not given) | -6.69% |
| Cc1ncc(CNC(=O)N(C)C2CCN(c3ccccc3)C2=O)s1 (stereo not given) | -14.7% |
| CN(C)c1ncccc1CNC(=O)N1CCCC1c1ccsc1 (stereo not given) | -6.33% |
| Cc1cnn(C2CCCN(C(=O)Cc3ccc(-n4cccn4)cc3)C2)c1 (stereo not given) | 2.55% |
| COc1ccc(OC)c(NC(=O)NCC(O)c2ccc(F)c(F)c2)c1 (stereo not given) | 0.746% |
| Cc1ccc(NC2CCN(C(=O)Cc3ccc(C#N)cc3)CC2)nn1 | -6.83% |
| CC(C)n1c(=O)c2ccccc2n(CCN(C)C)c1=O | 0.616% |
| Cc1nnc(N2CC[C@H]3C[C@@H](C(=O)N4CCCC4)O[C@H]3C2)s1 | -70.6% |
| Cc1cc(CN2CCC3(CC2)CC(Nc2ncccn2)CO3)nn1C (stereo not given) | -1.84% |
| CN(C)C(=O)CO[C@H]1CN(Cc2ccsc2)[C@@H]2COC[C@H]12 | 8.44% |
| CC(=O)N1[C@H](CN(C)C)C[C@@H]2CN(c3ncc(F)cn3)CC[C@@H]21 | 5.56% |
| COCc1ncn2c1CN(S(=O)(=O)Cc1ccc(C)cc1)CC2 | 0.854% |
| COCCN1CCO[C@@H]2CN(Cc3ccc(C)o3)C[C@@H]2C1 | -7.24% |
| O=C(c1cccnc1)N1C[C@@H](c2ccccc2)[C@@]2(CCNC2=O)C1 | -6.23% |
| Cc1cc(CN2CCO[C@H]3[C@H](OCc4csc(C)n4)CC[C@@H]32)no1 | 5.86% |
| Cn1cnc2c1C(COCC1CCOCC1)CN(C1CCOCC1)C2 (stereo not given) | -4.22% |
| CCC=C(C)C(=O)NCc1ccc(OC)nc1 | -4.13% |
| O=C(NCC1(COc2cnccn2)C[C@@H](O)[C@@H](O)C1)C1CCOCC1 (stereo not given in full) | -2.48% |

Reference: ChEMBL document CHEMBL4513216, “Probing the Open Global Health Chemical Diversity Library for Multistage-Active Starting Points for Next-Generation Antimalarials” (ACS Infect Dis, 2020)
